In ChEMBL document CHEMBL4041464, “New potent biaryl sulfate-based hepatitis C virus inhibitors” (Eur J Med Chem, 2017):
Each block holds one compound with its values, some of them ahead of it.

Legend:
[1] = test system: Salmonella typhimurium; assay: Mutagenicity in Salmonella typhimurium TA98 assessed as revertant colonies/plate in absence of liver S9 fraction at 1 ug/plate by Ames test (reference value: 21 +/- 1); assay type: toxicity; settings: salmonella enterica subsp. enterica serovar typhimurium
[2] = Metabolic stability in rat plasma assessed as compound remaining at 100 uM after 4 hrs incubation by LC-MS/MS analysis; assay type: ADME, cell-free; settings: read-out: Stability
Summary of the method: (§1)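 Test compound (100 µM stock) was added to plasma pre-warmed 5 min at 37°C, mixed by vortex and incubated at 37°C. Samples were taken at 0, 15, 30, 60 and […] and quenched with 2 volumes acetonitrile. After centrifugation at 10,000 rpm for 10 min, the supernatant was analysed by LC-MS/MS. Results are given as % remaining after 4 h; mean ± SD. Enalapril and procaine served as controls.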

[3] = test system: Huh7.5.1; assay: Cytotoxicity against human Huh7.5.1 cells at 20 uM; assay type: cell-based
[4] = Inhibition of HCV genotype 1b NK5.1 NS5A in infected human Huh 7.5.1 cells assessed as reduction in viral RNA replication incubated for 3 days by luciferase reporter gene assay; design: species or system Hepatitis C virus subtype 1b; settings: Hepatitis C virus, NK5.1, Huh-7.5.1, 72 h
Summary of the method: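 Genotype 1b replicon cells (Huh 7.5.1 carrying NK5.1-Gluc) were cultured 16 h, then given serially diluted compounds for 3 days. Culture media were collected and luciferase activity measured and normalised to mock-treated cells to derive EC50. Cells were maintained in DMEM with 10% heat-inactivated FBS and antibiotics at 37°C, 6.0% CO₂.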

[5] = Inhibition of HCV genotype 2a JFH5a replicon NS5A in infected human Huh 7.5.1 cells assessed as reduction in viral RNA replication incubated for 3 days by luciferase reporter gene assay; design: species or system Hepatitis C virus subtype 2a; settings: Hepatitis C virus, Huh-7.5.1, 72 h
Summary of the method: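 Huh 7.5.1 cells were infected with JFH5a-Rluc-ad34 (a JFH1 genotype 2a derivative with adaptive E2/p7 mutations, Renilla luciferase reporter) cell-culture virus for 3 h. They were then cultured in serially diluted compounds for 3 days. Cells were harvested and Renilla luciferase activity measured, normalised to mock-treated cells, to give EC50.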

[6] = test system: Salmonella typhimurium; assay: Mutagenicity in Salmonella typhimurium TA98 assessed as revertant colonies/plate in absence of liver S9 fraction at 5000 ug/plate by Ames test (reference value: 1); assay type: toxicity; settings: salmonella enterica subsp. enterica serovar typhimurium
[7] = test system: Salmonella typhimurium; assay: Mutagenicity in Salmonella typhimurium TA100 assessed as revertant colonies/plate in presence of liver S9 fraction at 5000 ug/plate by Ames test (reference value: 5 +/- 2 ); assay type: toxicity; settings: salmonella enterica subsp. enterica serovar typhimurium
[8] = test system: Salmonella typhimurium; assay: Mutagenicity in Salmonella typhimurium TA100 assessed as revertant colonies/plate in absence of liver S9 fraction at 5000 ug/plate by Ames test (reference value: 7 +/- 2 ); assay type: toxicity; settings: salmonella enterica subsp. enterica serovar typhimurium
[9] = test system: Salmonella typhimurium; assay: Mutagenicity in Salmonella typhimurium TA98 assessed as revertant colonies/plate in presence of liver S9 fraction at 5000 ug/plate by Ames test (reference value: 1); assay type: toxicity; settings: salmonella enterica subsp. enterica serovar typhimurium
[10] = Metabolic stability in human plasma assessed as compound remaining at 100 uM after 4 hrs incubation by LC-MS/MS analysis; assay type: ADME, cell-free; settings: read-out: Stability; summary of the method: as §1
[11] = test system: Salmonella typhimurium; assay: Mutagenicity in Salmonella typhimurium TA100 assessed as revertant colonies/plate in presence of liver S9 fraction at 1000 ug/plate by Ames test (reference value: 129 +/- 3); assay type: toxicity; settings: salmonella enterica subsp. enterica serovar typhimurium
[12] = test system: Hepatitis C virus subtype 1b; assay: Inhibition of HCV genotype 1b NK5.1 NS5A in infected human Huh 7.5.1 cells assessed as reduction in viral RNA replication by measuring combination index in presence of NS5B inhibitor sofosbuvir at ED50 incubated for 3 days by luciferase reporter gene assay
Summary of the method: (§2)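 Huh 7.5.1 cells carrying the bicistronic genotype 1b replicon NK5.1-Gluc (secreted Gaussia luciferase) plated at 5 x 10⁴ cells/well. After 16 h they were exposed to inhibitor alone or mixed with sofosbuvir at a constant ratio, serially diluted, for 3 days. Luciferase was read and normalised to mock-treated cells. Combination index at ED50/75/90/95 was obtained by the Chou method.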

[13] = Oral bioavailability in rat at 10 mg/kg; assay type: ADME, organism-based; settings: in vivo
[14] = test system: Hepatitis C virus subtype 1b; assay: Inhibition of HCV genotype 1b NK5.1 NS5A in infected human Huh 7.5.1 cells assessed as reduction in viral RNA replication by measuring combination index in presence of NS5B inhibitor sofosbuvir at ED90 incubated for 3 days by luciferase reporter gene assay; summary of the method: as §2
[15] = test system: Hepatitis C virus subtype 1b; assay: Inhibition of HCV genotype 1b NK5.1 NS5A in infected human Huh 7.5.1 cells assessed as reduction in viral RNA replication by measuring combination index in presence of NS5B inhibitor sofosbuvir at ED95 incubated for 3 days by luciferase reporter gene assay; summary of the method: as §2
[16] = Cmax in rat at 10 mg/kg, po; assay type: ADME, organism-based; design: dose 10 mg/kg, route oral; settings: in vivo
[17] = test system: Salmonella typhimurium; assay: Mutagenicity in Salmonella typhimurium TA100 assessed as revertant colonies/plate in absence of liver S9 fraction at 1000 ug/plate by Ames test (reference value: 125 +/- 9); assay type: toxicity; settings: salmonella enterica subsp. enterica serovar typhimurium
[18] = Cmax in rat at 1 mg/kg, iv; assay type: ADME, organism-based; design: dose 1 mg/kg, route intravenous; settings: in vivo
[19] = Half life in rat at 10 mg/kg, po; assay type: ADME, organism-based; settings: in vivo
[20] = test system: Hepatitis C virus subtype 1b; assay: Inhibition of HCV genotype 1b NK5.1 NS5A in infected human Huh 7.5.1 cells assessed as reduction in viral RNA replication by measuring combination index in presence of NS5B inhibitor sofosbuvir at ED75 incubated for 3 days by luciferase reporter gene assay; summary of the method: as §2
[21] = test system: Salmonella typhimurium; assay: Mutagenicity in Salmonella typhimurium TA98 assessed as revertant colonies/plate in presence of liver S9 fraction at 1000 ug/plate by Ames test (reference value: 25 +/- 3); assay type: toxicity; settings: salmonella enterica subsp. enterica serovar typhimurium
[22] = test system: Rattus norvegicus; assay: Half life in rat at 1 mg/kg, iv; assay type: ADME, organism-based; settings: in vivo
[23] = molecular target: hERG (KCNH2) (Homo sapiens, UniProt Q12809); assay: Inhibition of human ERG at 10 uM by fluorescence polarization assay
[24] = test system: Salmonella typhimurium; assay: Mutagenicity in Salmonella typhimurium TA98 assessed as revertant colonies/plate in absence of liver S9 fraction at 1000 ug/plate by Ames test (reference value: 21 +/- 1); assay type: toxicity; settings: salmonella enterica subsp. enterica serovar typhimurium

hERG (KCNH2), sequence (Q12809 whole entry): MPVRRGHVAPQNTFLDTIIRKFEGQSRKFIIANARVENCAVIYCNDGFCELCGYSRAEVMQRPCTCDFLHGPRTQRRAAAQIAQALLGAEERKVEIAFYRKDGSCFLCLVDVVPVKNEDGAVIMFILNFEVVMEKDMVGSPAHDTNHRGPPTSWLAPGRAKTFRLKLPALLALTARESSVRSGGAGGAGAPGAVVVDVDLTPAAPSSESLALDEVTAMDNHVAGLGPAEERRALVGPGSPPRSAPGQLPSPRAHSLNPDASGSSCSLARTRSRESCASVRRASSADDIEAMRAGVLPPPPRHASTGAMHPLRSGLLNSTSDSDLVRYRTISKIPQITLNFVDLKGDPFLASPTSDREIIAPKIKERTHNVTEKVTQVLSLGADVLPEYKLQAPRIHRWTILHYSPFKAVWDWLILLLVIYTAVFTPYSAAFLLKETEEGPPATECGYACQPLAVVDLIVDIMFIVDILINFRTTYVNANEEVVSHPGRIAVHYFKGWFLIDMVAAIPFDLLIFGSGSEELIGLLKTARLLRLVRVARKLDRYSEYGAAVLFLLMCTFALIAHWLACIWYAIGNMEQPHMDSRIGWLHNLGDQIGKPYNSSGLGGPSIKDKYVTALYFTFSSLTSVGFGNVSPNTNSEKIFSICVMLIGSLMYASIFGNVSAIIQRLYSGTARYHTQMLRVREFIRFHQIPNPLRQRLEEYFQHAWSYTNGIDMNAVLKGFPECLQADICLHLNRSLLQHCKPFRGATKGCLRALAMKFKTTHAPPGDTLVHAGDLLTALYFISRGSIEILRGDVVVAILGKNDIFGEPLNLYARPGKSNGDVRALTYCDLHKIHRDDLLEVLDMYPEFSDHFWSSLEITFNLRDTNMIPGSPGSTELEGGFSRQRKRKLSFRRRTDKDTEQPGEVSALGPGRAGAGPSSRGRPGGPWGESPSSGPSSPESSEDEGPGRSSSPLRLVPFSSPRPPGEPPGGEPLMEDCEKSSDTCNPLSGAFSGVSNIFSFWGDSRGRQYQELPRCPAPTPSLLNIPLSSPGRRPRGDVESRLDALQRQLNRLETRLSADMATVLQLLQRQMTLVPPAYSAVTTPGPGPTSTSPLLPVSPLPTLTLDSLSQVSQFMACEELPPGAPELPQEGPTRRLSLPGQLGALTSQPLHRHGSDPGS

SMILES: O=[N+]([O-])c1ccc2c(c1)Cc1ccccc1-2 [2-NITROFLUORENE]
- Activity [1]: 183

SMILES: CCOC(=O)[C@H](CCc1ccccc1)N[C@@H](C)C(=O)N1CCC[C@H]1C(=O)O
- remaining at 4 h, 100 µM [2]: 0.032%

SMILES: COC(=O)N[C@@H](C(=O)N1CCC[C@H]1c1ncc(-c2ccc(OS(=O)(=O)Oc3ccc(-c4cnc([C@@H]5CCCN5C(=O)[C@H](NC(=O)OC)C(C)C)[nH]4)cc3)cc2)[nH]1)C(C)C
- Activity [3]: > 30 µM
- EC50 [4]: 417 nM
- EC50 [5]: 427 nM

SMILES: COC(=O)N[C@H](C(=O)N1CCC[C@H]1c1ncc(-c2cccc(OS(=O)(=O)Oc3cccc(-c4cnc([C@@H]5CCCN5C(=O)[C@@H](NC(=O)OC)C(C)(C)C)[nH]4)c3)c2)[nH]1)C(C)(C)C
- Activity [3]: > 30 µM
- EC50 [4]: 37.1 nM

SMILES: Nc1ccc(OS(=O)(=O)Oc2ccc(N)cc2)cc1
- Activity [6]: 1
- Activity [7]: 8
- Activity [8]: 10
- Activity [9]: 1

SMILES: CCN(CC)CCOC(=O)c1ccc(N)cc1 [PROCAINE]
- remaining at 4 h, 100 µM [10]: 0.003%

SMILES: COC(=O)N[C@H](C(=O)N1CCC[C@H]1c1ncc(-c2ccc(OS(=O)(=O)Oc3ccc(-c4cnc([C@@H]5CCCN5C(=O)[C@@H](NC(=O)OC)C(C)C)[nH]4)cc3)cc2)[nH]1)C(C)C
- Activity [3]: > 30 µM
- EC50 [4]: 4.26 nM

SMILES: COC(=O)N[C@H](C(=O)N1CCC[C@H]1C(=O)Nc1ccc(S(=O)(=O)c2ccc(NC(=O)[C@@H]3CCCN3C(=O)[C@@H](NC(=O)OC)C(C)C)cc2)cc1)C(C)C
- Activity [3]: > 30 µM
- EC50 [4]: > 100000 nM

SMILES: COC(=O)N[C@@H](C(=O)N1CCC[C@H]1C(=O)Nc1ccc(S(=O)(=O)c2ccc(NC(=O)[C@@H]3CCCN3C(=O)[C@H](NC(=O)OC)C(C)C)cc2)cc1)C(C)C
- Activity [3]: > 30 µM
- EC50 [4]: > 100000 nM

SMILES: COC(=O)N[C@H](C(=O)N1CCC[C@H]1c1ncc(-c2cccc(OS(=O)(=O)Oc3cccc(-c4cnc([C@@H]5CCCN5C(=O)[C@@H](NC(=O)OC)C(C)C)[nH]4)c3)c2)[nH]1)C(C)C
- Activity [3]: > 30 µM
- Activity [11]: 110
- CI [12]: 0.98
- bioavailability [13]: 0.74%
- EC50 [4]: 0.0323 nM
- remaining at 4 h, 100 µM [10]: 92.6%
- EC50 [5]: 0.882 nM
- CI [14]: 1.16
- CI [15]: 1.25
- Cmax [16]: 17 ng/mL
- Activity [17]: 125
- Cmax [18]: 1680 ng/mL
- half-life [19]: 2.25 h
- CI [20]: 1.06
- Activity [21]: 29
- t1/2 [22]: 0.92 h
- remaining at 4 h, 100 µM [2]: 87.2%
- inhibition at 10 µM [23]: 18.7%
- Activity [24]: 28

SMILES: COC(=O)N[C@H](C(=O)N1CCC[C@H]1C(=O)Nc1cccc(OS(=O)(=O)Oc2cccc(NC(=O)[C@@H]3CCCN3C(=O)[C@@H](NC(=O)OC)C(C)(C)C)c2)c1)C(C)(C)C
- Activity [3]: > 30 µM
- EC50 [4]: 0.0772 nM
- EC50 [5]: 0.943 nM

Continued, in another order:

- EC50 [4]: 0.01 nM
SMILES: COC(=O)N[C@@H](C(=O)N1CCC[C@H]1C(=O)Nc1ccc(OS(=O)(=O)Oc2ccc(NC(=O)[C@@H]3CCCN3C(=O)[C@H](NC(=O)OC)c3ccccc3)cc2)cc1)c1ccccc1
- Activity [3]: > 30 µM

- EC50 [4]: 575 nM
SMILES: COC(=O)N[C@@H](C(=O)N1CCC[C@H]1C(=O)Nc1ccc(OS(=O)(=O)Oc2ccc(NC(=O)[C@@H]3CCCN3C(=O)[C@H](NC(=O)OC)C(C)C)cc2)cc1)C(C)C
- Activity [3]: > 30 µM

- EC50 [4]: 0.109 nM
- EC50 [5]: 2.23 nM
SMILES: COC(=O)N[C@@H](C(=O)N1CCC[C@H]1C(=O)Nc1ccc(C)c(OS(=O)(=O)Oc2cc(NC(=O)[C@@H]3CCCN3C(=O)[C@H](NC(=O)OC)c3ccccc3)ccc2C)c1)c1ccccc1
- Activity [3]: > 30 µM

- CI [12]: 0.872
- bioavailability [13]: 0.54%
- EC50 [4]: 0.0198 nM
- remaining at 4 h, 100 µM [10]: 86.3%
- EC50 [5]: 0.0199 nM
- CI [14]: 0.949
- CI [15]: 0.977
- Cmax [16]: 14 ng/mL
- Cmax [18]: 1960 ng/mL
- half-life [19]: 1.6 h
- CI [20]: 0.909
- t1/2 [22]: 0.51 h
- remaining at 4 h, 100 µM [2]: 76.7%
SMILES: COC(=O)N[C@@H](C(=O)N1CCC[C@H]1C(=O)Nc1cccc(OS(=O)(=O)Oc2cccc(NC(=O)[C@@H]3CCCN3C(=O)[C@H](NC(=O)OC)c3ccccc3)c2)c1)c1ccccc1
- Activity [3]: > 30 µM
- Activity [11]: 130
- Activity [17]: 126
- Activity [21]: 29
- inhibition at 10 µM [23]: 2.73%
- Activity [24]: 26

- EC50 [4]: 22.9 nM
SMILES: COC(=O)N[C@@H](C(=O)N1CCC[C@H]1C(=O)Nc1cccc(OS(=O)(=O)Oc2cccc(NC(=O)[C@@H]3CCCN3C(=O)[C@H](NC(=O)OC)c3ccccc3)c2C)c1C)c1ccccc1
- Activity [3]: > 30 µM

- EC50 [4]: 0.27 nM
- EC50 [5]: 0.147 nM
SMILES: COC(=O)N[C@@H](C(=O)N1CCC[C@H]1c1ncc(-c2ccc(OS(=O)(=O)Oc3ccc(-c4cnc([C@@H]5CCCN5C(=O)[C@H](NC(=O)OC)c5ccccc5)[nH]4)cc3)cc2)[nH]1)c1ccccc1
- Activity [3]: > 30 µM

- EC50 [4]: 0.36 nM
- EC50 [5]: 10 nM
SMILES: COC(=O)N[C@@H](C(=O)N1CCC[C@H]1c1ncc(-c2cccc(OS(=O)(=O)Oc3cccc(-c4cnc([C@@H]5CCCN5C(=O)[C@H](NC(=O)OC)c5ccccc5)[nH]4)c3)c2)[nH]1)c1ccccc1
- Activity [3]: > 30 µM

- EC50 [4]: 36.1 nM
SMILES: COC(=O)N[C@@H](C(=O)N1CCC[C@H]1C(=O)Nc1ccc(S(=O)(=O)c2ccc(NC(=O)[C@@H]3CCCN3C(=O)[C@H](NC(=O)OC)c3ccccc3)cc2)cc1)c1ccccc1
- Activity [3]: > 30 µM
